High-throughput results from PubChem BioAssay.
SIAE inh – blocks human sialic acid acetylesterase | SIAE FP-Rh probe binding, fluorescence polarization | 370,000 tested, 0.69% active | inhibition, % at 9.66 µM | Q9HAT2;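 active means inhibition above a cutoff: mean of compounds within the control limits plus 3 SD of those, cut at about 17% in these data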
Target sequence (Q9HAT2 whole entry, looked up): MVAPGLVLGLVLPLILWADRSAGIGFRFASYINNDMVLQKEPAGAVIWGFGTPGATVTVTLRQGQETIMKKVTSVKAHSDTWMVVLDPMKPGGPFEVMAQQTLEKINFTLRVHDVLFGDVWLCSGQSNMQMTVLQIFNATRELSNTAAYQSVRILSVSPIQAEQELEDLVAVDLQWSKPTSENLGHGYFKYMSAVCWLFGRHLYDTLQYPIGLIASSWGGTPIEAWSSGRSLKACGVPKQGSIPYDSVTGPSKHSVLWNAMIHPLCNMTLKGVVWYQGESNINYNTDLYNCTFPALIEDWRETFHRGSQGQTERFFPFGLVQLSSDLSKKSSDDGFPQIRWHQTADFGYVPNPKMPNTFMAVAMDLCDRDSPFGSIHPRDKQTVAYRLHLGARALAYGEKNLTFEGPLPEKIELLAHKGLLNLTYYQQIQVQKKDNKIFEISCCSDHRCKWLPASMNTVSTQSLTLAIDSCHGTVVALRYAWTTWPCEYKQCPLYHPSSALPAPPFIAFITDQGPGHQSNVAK
mABHD4 FP – inhibits mouse alpha/beta hydrolase domain 4; Q8VD66; purified mABHD4, FP-Rh probe fluorescence polarization; 370,000 tested, 0.54% active; inhibition, % at 8.92 µM;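 active means inhibition exceeding the mean over every tested compound plus 3 SD, cut at about 30% in these data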
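Test system: mABHD4 protein; Read-out basis: % inhibition; Incubation: 45 min + 60 min at 25 °C; Repeats: single replicate; Technique: fluorescence polarization with parallel and perpendicular emission, 525/598 nm; Compound: 8.92 µM, single dose; Benchmarks: full inhibition S159A mutant plus DMSO, zero as sample-well median.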
HTRA1 inhibitor – inhibitors of human serine peptidase HTRA1. inhibition, % at 5.96 µM. Q92743. recombinant HTRA1, FP-rhodamine activity-based probe, fluorescence polarization. 340,000 tested, 0.5% active; in the data active means inhibition above about 36%
RBBP9 inhibitor – blocks human serine hydrolase RBBP9; O75884; recombinant RBBP9, FP-Rh probe fluorescence polarization; inhibition, % at 7.94 µM; 220,000 tested, 0.2% active; AID 1515;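 active means inhibition above the campaign mean of all tested compounds plus 3 SD, cut at about 14% in these data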
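Test system: recombinant human RBBP9; Timing: 30 min then 45 min, 25 °C; Detection: fluorescence polarization; Control set: RBBP9 with DMSO as uninhibited control, no-protein wells as full inhibition; Compound dosing: one concentration, 7.94 µM nominal, 0.794% DMSO; Probe or stimulus: FP-Rh activity-based probe, 375 nM before mixing.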
HTRA1 inh conf – confirmation of human HTRA1 inhibitors. inhibition, % at 5.96 µM. recombinant HTRA1, FP-rhodamine activity-based probe, fluorescence polarization. 1,600 tested, 66% active. shares compounds with HTRA1 inhibitor;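 active means mean inhibition over three repeats above a set limit taken from the earlier primary screen, cut at about 37% in these data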;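 further: inhibitors block probe binding so polarization drops and inhibition rises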
Hits are given with their value; 0 = inactive; - = no result given; + = active, no number. Compounds with a hit are over-represented: about 1.4% of the library has one in this group of screens.

SMILES	SIAE inh	mABHD4 FP	HTRA1 inhibitor	RBBP9 inhibitor	HTRA1 inh conf
COC(=O)c1ccc2c(C)c(C3(O)CCCCC3)[nH]c2c1	0	0	0	-	-
Cc1ccc(NCc2nc3ccccc3n2C)cc1	0	0	0	0	-
Cn1c(/C=N/Nc2nc3ccccc3[nH]2)nc2ccccc21	0	0	36	0	44
O=C(CSc1nc2ccccc2c(=O)[nH]1)c1ccc(O)c(O)c1	0	33.8	43.1	0	43.4
COc1cccc(C(=O)Oc2c(CN3CCOCC3)cc(Cl)c3cccnc23)c1	0	0	0	0	-
CCC(=O)NC(c1cccs1)c1ccc2cccnc2c1O (configuration not stated)	0	0	41	0	46
CCC(=O)NC(c1ccc(C)cc1)c1cc(Cl)c2cccnc2c1O (configuration not stated)	-	-	62	-	76
Cc1noc(C)c1S(=O)(=O)N(C)C[C@@H]1OCc2cnnn2CCCC(=O)N([C@@H](C)CO)C[C@@H]1C	0	0	-	-	-
COc1cc(C(=O)Oc2c(CN3CCOCC3)cc(Cl)c3cccnc23)cc(OC)c1OC	-	-	50.0	0	71.4
O=C1CCCN1CCCNc1nc(NCc2cccs2)nc2ccsc12	0	0	-	-	-
CC(C)Oc1ccc(S(=O)(=O)N2CCOCC2)cc1NC(=O)c1ccc(Cl)c(S(=O)(=O)N2CCOCC2)c1	0	0	0	-	-
O=c1cc(CN2CCOCC2)c2ccc(O)c(O)c2o1	0	0	0	-	-
C(=N\NC1=Nc2cccc3cccc1c23)/c1ccccn1	0	0	49	0	50
CN1CCN(C(c2ccc(Br)cc2)c2cc(Cl)c3cccnc3c2O)CC1 (configuration not stated)	0	0	52	-	70
O=C(Nc1ccccc1Cl)Nc1ccccc1Cl	0	0	0	0	-
O=C(CSc1nc2ccccc2n1CCc1ccccc1)c1ccc(O)c(O)c1	20.0	0	69.6	0	66.3
COC(=O)C1=C(C)NC(=O)/C1=C\c1cc(C)n(-c2cccc(C)c2)c1C	0	0	51.9	0	38.2
CC1=NN(c2ccc(C(=O)O)cc2)C(=O)/C1=C\c1ccc(OC(=O)c2cccs2)cc1	0	0	39	0	0
O=C(NC(=S)NNC(=O)c1ccccc1O)c1cccnc1	0	0	48.9	0	62.8
C[C@@H]1Cc2cc(O)cc(O)c2C(=O)O1	0	0	-	-	-
O=C(c1ccc2c3n(nc2c1)-c1ccccc1CO3)N1CCOCC1	-	-	0	-	-
O=C(Oc1c(CN2CCOCC2)cc(Cl)c2cccnc12)c1cccs1	0	0	44.4	0	0
Oc1ccc(/C=N/N2CCN(C3c4ccccc4-c4ccccc43)CC2)cc1O	0	0	37.6	0	+
C=CC[C@H]1c2ccccc2[C@H]2N3N=Cc4ccccc4[C@H]3[C@H](CCCC)C(=O)N2N1C(=O)NCc1ccccc1	0	0	-	-	-
Cc1cccc2c(N=NC(=O)c3ccc(NS(=O)(=O)c4cccs4)cc3)c(O)[nH]c12	0	0	0	-	-
SMILES	SIAE inh	mABHD4 FP	HTRA1 inhibitor	RBBP9 inhibitor	HTRA1 inh conf
COC(=O)C1=C(C)N(Cc2ccc(C(F)(F)F)cc2)C(=NCc2ccccc2)NC1c1cccc(C(F)(F)F)c1 (configuration not stated)	0	0	-	-	-
COc1ccc(OC)c(NC(=O)CCN2C(=O)c3cccc([N+](=O)[O-])c3C2=O)c1	0	0	0	-	-
O=C(OCC#CCSc1nnc(-c2cc3ccccc3cc2O)o1)c1ccc(F)cc1	0	0	-	-	-
CC(C)NC(=O)C1(C)CCCCN1Cc1ccc(OCc2ccccc2)cc1 (configuration not stated)	0	0	-	-	-
C=CCN1C(=O)[C@H](CC(=O)NCCCCc2ccccc2)[C@@]2(C(=O)OCC)CCCC=C12	0	0	-	-	-
COC(=O)C1CN(Cc2cn(Cc3ccc(C)cc3)nn2)CCS(=O)(=O)N1Cc1ccc(C)cc1 (configuration not stated)	0	0	-	-	-
COc1ccccc1CN1C(=O)C2CC=CCC2C1=O (configuration not stated)	0	0	0	0	-
O=C(CN1C(=O)/C(=C/c2ccccc2)SC1=S)NNC(=O)c1ccccc1O	0	0	55.4	0	41.7
OCCCNc1c2ccccc2nc2ccccc12	0	0	0	-	-
O=C(NN=Cc1c(O)ccc2ccccc12)c1ccc2c(c1)OCO2	0	0	37	-	0
O=C1CCNc2ccc(-c3ccccc3)cc21	0	0	0	0	-
COCc1cc(C)nc(SCC(=O)c2ccc(O)c(O)c2)c1C#N	0	0	61	0	50
Cc1ccc(-n2c(SCC(N)=O)nnc2-c2cccnc2)c(C)c1	0	0	0	0	-
COc1cc(N=Nc2ccc(Br)cc2)cc(C=O)c1O	0	0	46.1	-	56.1
CC(=NNc1cc(C)c2cc(C)ccc2n1)c1ccccn1	0	0	-	-	-
Cc1ccc(O)c(CNCCNCc2cc(C)ccc2O)c1	0	0	38	-	53
O=C(Oc1c(Cl)cc(Cl)c2cccnc12)c1ccco1	0	0	59.0	0	54.4
CCC(=O)OCCCN1C(=O)CCC12CCC(C)CC2 (configuration not stated)	0	0	-	-	-
CCN(CC)C(=O)CC[C@H]1CC[C@]2(CCCN(C(=O)c3cccnc3)C2)O1	0	0	-	-	-
Cc1cc(C)c2sc(NNC(=O)c3ccc(S(=O)(=O)N4CCc5ccccc5C4)cc3)nc2c1	0	0	44.5	0	41.7
Cc1cccc(NC(=O)CSCc2nc3c(nnn3Cc3ccc(F)cc3)c(=O)[nH]2)c1C	0	0	0	0	-
O=C(/C=C/c1cccs1)NC(=S)NNC(=O)c1ccccc1O	0	0	48.1	0	57.5
Clc1ccccc1/C=N/NC1=Nc2cccc3cccc1c23	0	0	0	0	-
C/C(CC(=O)Nc1ccccn1)=N\NC(=O)c1ccccc1O	0	0	55.5	-	0
CCOc1ccc(N2C(=O)CS/C2=C(\C(Cl)=C(Cl)Cl)[N+](=O)[O-])cc1	-	-	42	0	+
SMILES	SIAE inh	mABHD4 FP	HTRA1 inhibitor	RBBP9 inhibitor	HTRA1 inh conf
O=C(NC(=S)NNC(=O)c1ccccc1O)c1ccco1	0	0	39.4	0	66.9
COCC(=O)N(c1ccc(C(C)(C)C)cc1)C(C(=O)NC(C)(C)C)c1cccnc1 (configuration not stated)	0	0	-	-	-
Cc1sc2nc(SCC(=O)c3ccc(O)c(O)c3)n(C)c(=O)c2c1C	0	0	-	-	-
COc1ccc(-c2nn(-c3ccccc3)cc2/C=N/N2C(=O)CSC2=S)cc1	0	0	67.9	0	53.3
Cc1cccc(OCCC(=O)NNC(=O)Cn2nc(C)cc2C)c1	0	0	0	-	-
O=C1OC(Nc2cc(Br)cc3cccnc23)c2ccccc21 (configuration not stated)	34	88	45	0	0
Cc1ccc(/C=C(\CCC(=O)O)c2nc3ccccc3s2)cc1[N+](=O)[O-]	0	0	0	0	-
O=C(Oc1c(CN2CCOCC2)cc(Cl)c2cccnc12)c1ccccc1Cl	0	0	37.1	0	39.2
CC(C)(C)c1ccc(O)c(N=Cc2cc(Br)ccc2O)c1	0	0	41.3	0	42.3
O=C(Cc1nnc(NC(=O)c2ccccc2)s1)N/N=C\c1ccc(O)c(O)c1	0	0	42.7	-	48.2
COc1ccc(CNC(=O)O[C@H]2CN(C(=O)OC(C)C)N(C(=O)OC(C)C)[C@@H]3CN(S(=O)(=O)c4ccc(C)cc4)C[C@]23O)cc1OC	0	0	0	-	-
